Data set [1] concerns MDA-MB-231. The data set is described as follows: Antiproliferative activity against human MDA-MB-231 cells after 24 hrs by MTT assay. It is filed as functional, cell-based. Particulars: MDA-MB-231, 24 h. In short, it runs like this: (§1)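 MCF-7 (ER+ve) and MDA-MB-231 (ER-ve) breast cancer cells were exposed to compound or vehicle. Viability was read by MTT and expressed as % cell death versus vehicle, with 4-hydroxytamoxifen as positive control. IC50 came from three independent experiments, each in triplicate.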
In general terms: Tetrazolium assays rely on reduction of a dye to a coloured formazan, in cell work by metabolically active cells.

The subject of data set [2] is MCF7. The data set is described as follows: Antiproliferative activity against human MCF7 cells after 24 hrs by MTT assay. Format: functional, cell-based. Particulars: MCF7, 24 h. The procedure, abridged:
as §1

A short description of data set [3]: Safety index, ratio of IC50 for HEK293 cells to IC50 for human MCF7 cells. Format: toxicity, cell-based. Particulars: HEK293 cells versus MCF7 cells, read-out: Ratio IC50. The procedure, abridged: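 Cell death was assessed by MTT assay after 72 h exposure. The ratio was calculated as the HEK-293 IC50 divided by the MCF-7 EC50.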
Data set [4] concerns MCF7. The data set is described as follows: Antiproliferative activity against human MCF7 cells after 72 hrs by MTT assay. Format: functional, cell-based. Particulars: MCF7, 72 h. In short, it runs like this:
as §1

For data set [5], the system named is HEK293. The data set is described as follows: Cytotoxicity against HEK293 cells after 24 hrs by MTT assay. It is filed as cell-based. Particulars: Homo sapiens, HEK293, 72 h; in the assay text read “after 72 hrs” for “after 24 hrs”.
Data set [6] concerns MDA-MB-231. The data set is described as follows: Antiproliferative activity against human MDA-MB-231 cells after 72 hrs by MTT assay. It is filed as functional, cell-based. Particulars: MDA-MB-231, 72 h. In short, it runs like this: as §1
The subject of data set [7] is MDA-MB-231. The data set is described as follows: Antiproliferative activity against human MDA-MB-231 cells after 48 hrs by MTT assay. It is filed as functional, cell-based. Particulars: MDA-MB-231, 48 h. The procedure, abridged:
as §1

The test system of data set [8] is MCF7. The data set is described as follows: Antiproliferative activity against human MCF7 cells after 48 hrs by MTT assay. It is filed as functional, cell-based. Particulars: MCF7, 48 h. In short, it runs like this: as §1

pIC50: −log10 of the molar value.

Take `CCC(=C(c1ccc(O)cc1)c1ccc(OCCN(C)C)cc1)c1ccccc1`: the pIC50 was 4.98 in data set [1] and 5.14 in data set [2].

Consider `COc1ccc2c(c1)CN(S(=O)(=O)c1ccc(C)cc1)[C@@H](Cc1c[nH]c3ccccc13)CO2`, for which the pIC50 in data set [1] and in data set [2] was < 4.70 throughout.

Consider `Cc1ccc(S(=O)(=O)N2Cc3ccccc3OCC2Cc2ccc(O)cc2)cc1` (stereo not drawn), for which the selectivity ratio in data set [3] amounted to 3. Also, the pIC50 in data set [4] was 5.00; in data set [5] it was 4.52.

Take `CCN(CC)CCOc1ccc(C[C@H]2COc3c(cccc3OC)CN2S(=O)(=O)c2ccc(C)cc2)cc1`: the negative logarithm of the IC50 (pIC50) in data set [1] and in data set [2] was < 4.70 in each case.

Consider `COc1cccc2c1OC[C@H](Cc1ccc(OCCN3CCOCC3)cc1)N(S(=O)(=O)c1ccc(C)cc1)C2`, for which the pIC50 in data set [1] and in data set [2] was < 4.70 in each case.

`COc1ccc(C[C@H]2COc3ccccc3CN2)cc1`: the pIC50 in data set [1] and in data set [2] was < 4.70 in each case.

In the case of `COc1cccc2c1OC[C@H](Cc1ccc(OCCN(C)C)cc1)N(S(=O)(=O)c1ccc(C)cc1)C2`, the pIC50 in data set [1] and in data set [2] was < 4.70 in each case.

For the compound `COc1ccc2c(c1)OC[C@H](Cc1ccc(O)cc1)N(S(=O)(=O)c1ccc(C)cc1)C2`, the negative-log IC50 (pIC50) in data set [1] and in data set [2] was < 4.70 each time.

Take `Cc1ccc(S(=O)(=O)N2Cc3ccccc3OC[C@@H]2Cc2ccc(OCCN3CCCCC3)cc2)cc1`: the pIC50 in data set [6] is 5.38; in data set [7], 5.29; in data set [4], 5.49; in data set [8], 5.37; in data set [1], 4.99; in data set [2], 5.02.

Regarding `COc1ccc(C[C@H]2COc3ccccc3CN2C(=O)OC(C)(C)C)cc1`, the pIC50 in data set [1] and in data set [2] was < 4.70 throughout.

On to `COc1ccc(C[C@H]2COc3ccccc3CN2Cc2ccc(O)cc2)cc1`, for which the values for the pIC50 in data set [1] and in data set [2] were 4.88 and 4.99, respectively.

Turning to `COc1ccc(C[C@H]2COc3ccccc3CN2Cc2ccc(OCCN3CCCCCC3)cc2)cc1`, the pIC50 in data set [1] and in data set [2] was < 4.70 each time.

Regarding `COc1cccc2c1OC[C@H](Cc1ccc(OCCN3CCCCCC3)cc1)N(S(=O)(=O)c1ccc(C)cc1)C2`, the pIC50 in data set [1] and in data set [2] was < 4.70 in each case.

For the compound `COc1ccc(C[C@H]2COc3ccccc3CN2Cc2ccc(OCCN(C)C)cc2)cc1`, the pIC50 in data set [1] and in data set [2] was < 4.70 each time.

In the case of `COc1cccc2c1OC[C@H](Cc1ccc(OCCN3CCCC3)cc1)N(S(=O)(=O)c1ccc(C)cc1)C2`, the pIC50 in data set [1] and in data set [2] was < 4.70 each time.

In the case of `COc1ccc2c(c1)CN(S(=O)(=O)c1ccc(C)cc1)[C@@H](CC(C)C)CO2`, the pIC50 in data set [1] and in data set [2] was < 4.70 each time.

On to `COc1ccc(C[C@H]2COc3ccccc3CN2Cc2ccc(OCCN3CCCCC3)cc2)cc1`, for which the pIC50 in data set [1] and in data set [2] was < 4.70 each time.

For the compound `CCN(CC)CCOc1ccc(CN2Cc3ccccc3OC[C@@H]2Cc2ccc(OC)cc2)cc1`, the figures for the pIC50 in data set [1] and in data set [2] were 4.73 and 4.84, respectively.

Regarding `COc1ccc(C[C@H]2COc3ccccc3CN2Cc2ccc(OCCN3CCCC3)cc2)cc1`, the pIC50 in data set [1] was 4.80; in data set [2] it was 4.90.

In general, pIC50 refers to the negative decadic logarithm of the IC50, by convention in mol/L. Lower therefore signals a high IC50.

Values taken from ChEMBL document CHEMBL3091313, “Amino acids derived benzoxazepines: design, synthesis and antitumor activity” (Bioorg Med Chem Lett, 2013).
